Test results reported in EPA's CvTdb concentration-time database.

Columns and labels:
rat [1] = assay: concentration in expired air after dosing; details: dosed: hexachloroethane, 53.3 ppm, inhalation, duration: 6 hr
rat [2] = assay: concentration in expired air after dosing; details: dosed: hexachloroethane, 53.3 ppm, inhalation, duration: 6 hr; remark: listed apart in the source
rat [3] = assay: concentration in blood after dosing; negative times count back from the end of exposure; details: inhalation
dog = assay: concentration in blood after dosing; negative times count back from the end of exposure; details: dosed: tetrachloroethylene, inhalation, duration: 4 hr, male, beagle
In short: (§1)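 Points were largely digitised from plot screenshots with WebPlotDigitizer or otherwise copied from tables, and they remain in the units each source reported. They come from published in vivo toxicokinetic studies and two structured collections. Sampling and analytical methods follow each source and were often not reported.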

human = assay: as above; details: dosed: tetrachloroethylene, 144 ppm, inhalation, duration: 4 hr, male
In short: as §1

ClC(Cl)(Cl)C(Cl)(Cl)Cl [hexachloroethane]
concentration in expired air [ng/mL]
Details | rat [1] | rat [2]
0.2509 h | 96.3 | –
0.7326 h | 55.5 | –
0.8034 h | – | 73.1
0.9876 h | 48.8 | 51.1
1.498 h | 49.2 | –
1.653 h | – | 36.3
1.979 h | – | 26.3
2.489 h | 27.8 | 24.2
2.985 h | 19.8 | –
3.509 h | – | 17.9
4.983 h | 15.7 | 10.9
5.975 h | 15.4 | –
5.989 h | – | 10.1
7.236 h | – | 9.9
7.986 h | 7.51 | 8.23
8.978 h | 6.78 | 7.36
9.998 h | 5.85 | 6.12
29.5 min | – | 79.4

CCCCCC [n-hexane]
rat [3], dosed: n-hexane, 3000 ppm, duration: 6 hr
Details | concentration in blood [ng/mL]
0.4718 h | 2220
0.9831 h | 1920
1.99 h | 1370
4.003 h | 65.6
5.974 h | 42.2
7.994 h | 59.3
29 s | 8420

rat [3], dosed: n-hexane, 3000 ppm, duration: 6 hr, during exposure
Details | concentration in blood [ng/mL]
-6 h | 20.3
-5.509 h | 7900
-5.025 h | 8530
-4.008 h | 9820
-3.002 h | 9010
-2.005 h | 9720

CCCCCCCCC [nonane]
rat [3], dosed: nonane, duration: 4 hr
Details | concentration in blood [µg/g]
-83 s, 100 ppm, Fischer-344, during exposure | 0.892
-71 s, 500 ppm, Fischer-344, during exposure | 4.34
-56 s, 1000 ppm, Fischer-344, during exposure | 16.8
-3.501 h, 500 ppm, Fischer-344, during exposure | 2.02
-3.496 h, 1000 ppm, Fischer-344, during exposure | 7.04
-3.494 h, 100 ppm, Fischer-344, during exposure | 0.434
-3.003 h, 100 ppm, Fischer-344, during exposure | 0.523
-2.994 h, 1000 ppm, Fischer-344, during exposure | 6.96
-2.988 h, 500 ppm, Fischer-344, during exposure | 2.21
-2.014 h, 1000 ppm, Fischer-344, during exposure | 15.4
-2.009 h, 100 ppm, Fischer-344, during exposure | 0.518
-2.007 h, 500 ppm, Fischer-344, during exposure | 3.72
-1.02 h, 1000 ppm, Fischer-344, during exposure | 17.2
-1.016 h, 100 ppm, Fischer-344, during exposure | 0.672
-1.013 h, 500 ppm, Fischer-344, during exposure | 3.57
0.1362 h, 1000 ppm, Fischer-344 | 11
0.1413 h, 100 ppm, Fischer-344 | 0.367
0.1425 h, 500 ppm, Fischer-344 | 2.81
0.2276 h, 100 ppm, Fischer-344 | 0.309
0.2331 h, 1000 ppm, Fischer-344 | 9.37
0.2405 h, 500 ppm, Fischer-344 | 1.93
0.4818 h, 1000 ppm, Fischer-344 | 5.11
0.4859 h, 100 ppm, Fischer-344 | 0.209
0.4867 h, 500 ppm, Fischer-344 | 1.77
0.9803 h, 500 ppm, Fischer-344 | 1.17
0.9804 h, 100 ppm, Fischer-344 | 0.115
0.9849 h, 1000 ppm, Fischer-344 | 4.34
1.969 h, 100 ppm, Fischer-344 | 0.0382
1.99 h, 500 ppm, Fischer-344 | 0.41
1.992 h, 1000 ppm, Fischer-344 | 2.37
2.984 h, 500 ppm, Fischer-344 | 0.368
2.985 h, 100 ppm, Fischer-344 | 0.0308
2.999 h, 1000 ppm, Fischer-344 | 1.47
3.992 h, 100 ppm, Fischer-344 | 0.0196
3.997 h, 1000 ppm, Fischer-344 | 0.691
4.002 h, 500 ppm, Fischer-344 | 0.255
198 s, 100 ppm, Fischer-344 | 0.432
217 s, 1000 ppm, Fischer-344 | 13.7
239 s, 500 ppm, Fischer-344 | 3.73

ClC(Cl)=C(Cl)Cl [tetrachloroethylene]
Details | concentration in blood [ng/mL]
dog, 2.446 h, 142 ppm | 696
dog, 2.79 h, 72 ppm | 345
dog, 18.14 h, 72 ppm | 371
dog, 18.34 h, 142 ppm | 848
dog, 42.06 h, 72 ppm | 352
dog, 42.32 h, 142 ppm | 798
dog, 67.19 h, 72 ppm | 315
dog, 67.21 h, 142 ppm | 681
dog, 91.19 h, 72 ppm | 262
dog, 92.53 h, 142 ppm | 603
dog, 139.29 h, 72 ppm | 166
dog, 139.47 h, 142 ppm | 405
dog, 163.11 h, 72 ppm | 135
dog, 163.12 h, 142 ppm | 314
human, -0.3835 h, during exposure | 484

dog, during exposure
Details | concentration in blood [ng/mL]
-227 s, 72 ppm | 200
-0.3342 h, 142 ppm | 516

human
Details | concentration in blood [ng/mL]
2.478 h | 601
18.43 h | 752
42.35 h | 705
67.23 h | 618
92.18 h | 515
139.2 h | 334
163.09 h | 271
